Data published in ChEMBL document CHEMBL1649151, “Urinary bactericidal activity of Doripenem versus that of levofloxacin in patients with complicated urinary tract infections or pyelonephritis” (Antimicrob Agents Chemother, 2009).
Converted amounts (≈) assume the structure as drawn.

Experiments:
Proteus mirabilis [1] = assay: Antimicrobial activity against Proteus mirabilis 1134841 isolated from patient with pyelonephritis assessed as >3-log reduction in urinary bacterial titer after 24 hrs; format: functional, Urine
In short: (§1)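 Patient urine was collected on day 3 of i.v. therapy (steady state) over 4-h intervals after infusion start, stored at –80°C, and sterile filtered. It was twofold serially diluted (1:0 to 1:131,072) in the patient's own pre-dose drug-free urine, inoculated to 1.0 x 10^6–9.5 x 10^6 CFU/ml, and incubated for 18 h at 37°C. Subcultures were grown on blood agar for 24 h. The UBT is the reciprocal of the highest dilution giving >99.9% kill.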

Pseudomonas aeruginosa [2] = assay: Antimicrobial activity against Pseudomonas aeruginosa […] assessed as >3-log reduction in urinary bacterial titer after 24 hrs; format: functional, Urine; in short: as §1
Enterococcus faecalis [3] = assay: Antimicrobial activity against Enterococcus faecalis 1780065 B-B isolated from patient with pyelonephritis assessed as >3-log reduction in urinary bacterial titer after 20 hrs; format: functional, Urine
In short: (§2)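 Urine was collected before dosing and on day 3 of i.v. therapy (steady state), in 4-h intervals from infusion start (0–4 to 20–24 h), stored at −80°C and sterile filtered. It was serially diluted twofold (1:0 to 1:131,072) in the patient's drug-free pre-dose urine. Microdilution used an inoculum of 1.0 x 10^6–9.5 x 10^6 CFU/ml, incubated 18 h at 37°C, then subcultured 24 h on blood agar. The endpoint was >99.9% kill, reported as reciprocal titer.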

Escherichia coli [4] = assay: Antimicrobial activity against Escherichia coli 1135121 isolated from patient with pyelonephritis assessed as >3-log reduction in urinary bacterial titer after 20 hrs; format: functional, Urine; in short: as §2
Pseudomonas aeruginosa [5] = assay: Antimicrobial activity against Pseudomonas aeruginosa […] assessed as >3-log reduction in urinary bacterial titer after 20 hrs; format: functional, Urine; in short: as §1
Enterococcus faecalis [6] = assay: Antimicrobial activity against Enterococcus faecalis 1780065 B-B isolated from patient with pyelonephritis assessed as >3-log reduction in urinary bacterial titer after 16 hrs; format: functional, Urine; in short: as §2
Staphylococcus aureus [7] = assay: Antimicrobial activity against Staphylococcus aureus 1134684 isolated from patient with pyelonephritis assessed as >3-log reduction in urinary bacterial titer after 16 hrs; format: functional, Urine; in short: as §1
Proteus mirabilis [8] = assay: Antimicrobial activity against Proteus mirabilis 1134841 isolated from patient with pyelonephritis assessed as >3-log reduction in urinary bacterial titer after 16 hrs; format: functional, Urine; in short: as §1
Escherichia coli [9] = assay: Antimicrobial activity against Escherichia coli 1135121 isolated from patient with pyelonephritis assessed as >3-log reduction in urinary bacterial titer after 16 hrs; format: functional, Urine; in short: as §2
Staphylococcus aureus [10] = assay: Antimicrobial activity against Staphylococcus aureus 1134684 isolated from patient with pyelonephritis assessed as >3-log reduction in urinary bacterial titer after 12 hrs; format: functional, Urine; in short: as §1
Pseudomonas aeruginosa [11] = assay: Antimicrobial activity against Pseudomonas aeruginosa 1134642 isolated from patient with pyelonephritis assessed as >3-log reduction in urinary bacterial titer after 12 hrs; format: functional, Urine; in short: as §1
Proteus mirabilis [12] = assay: Antimicrobial activity against Proteus mirabilis 1134841 isolated from patient with pyelonephritis assessed as >3-log reduction in urinary bacterial titer after 12 hrs; format: functional, Urine; in short: as §1
Escherichia coli [13] = assay: Antimicrobial activity against Escherichia coli 1135121 isolated from patient with pyelonephritis assessed as >3-log reduction in urinary bacterial titer after 12 hrs; format: functional, Urine; in short: as §2
Escherichia coli [14] = assay: Antimicrobial activity against Escherichia coli 1135121 isolated from patient with pyelonephritis assessed as >3-log reduction in urinary bacterial titer after 8 hrs; format: functional, Urine; in short: as §2
Pseudomonas aeruginosa [15] = assay: Antimicrobial activity against Pseudomonas aeruginosa ATCC 27853 isolated from patient with pyelonephritis assessed as >3-log reduction in urinary bacterial titer after 8 hrs; format: functional, Urine; in short: as §1
Enterococcus faecalis [16] = assay: Antimicrobial activity against Enterococcus faecalis 1780065 B-B isolated from patient with pyelonephritis assessed as >3-log reduction in urinary bacterial titer after 4 hrs; format: functional, Urine; in short: as §2
Staphylococcus aureus [17] = assay: Antimicrobial activity against Staphylococcus aureus 1134684 isolated from patient with pyelonephritis assessed as >3-log reduction in urinary bacterial titer after 4 hrs; format: functional, Urine; in short: as §1
Escherichia coli [18] = assay: Antimicrobial activity against Escherichia coli 1949825 B-K isolated from patient with pyelonephritis assessed as >3-log reduction in urinary bacterial titer after 16 hrs; format: functional, Urine; in short: as §1
[19] = test system: Staphylococcus haemolyticus; assay: Antimicrobial activity against Staphylococcus haemolyticus 1949819 B-M isolated from patient with pyelonephritis assessed as >3-log reduction in urinary bacterial titer after 16 hrs; format: functional, Urine
Escherichia coli [20] = assay: Antimicrobial activity against Escherichia coli 1889646 B-F isolated from patient with pyelonephritis assessed as >3-log reduction in urinary bacterial titer after 12 hrs; format: functional, Urine
In short: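 Urine was collected on day 3 of i.v. therapy (steady state) over 4-h intervals from infusion start (0–4 to 20–24 h), stored at –80°C and sterile filtered. It was serially diluted twofold (1:0 up to 1:131,072) in the patient's own pre-dose drug-free urine. Microdilution used a final inoculum of 1.0 x 10^6 to 9.5 x 10^6 CFU/ml, incubated 18 h at 37°C in air. 10 µl was subcultured onto 5% blood Columbia agar for 24 h at 37°C. The bactericidal endpoint was >99.9% (>3-log) kill, reported as a reciprocal titer.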

Escherichia coli [21] = assay: Antimicrobial activity against Escherichia coli 1135121 isolated from patient with pyelonephritis assessed as >3-log reduction in urinary bacterial titer after 4 hrs; format: functional, Urine; in short: as §2
[22] = test system: Staphylococcus epidermidis; assay: Antimicrobial activity against Staphylococcus epidermidis 1949822 B-J isolated from patient with pyelonephritis by Etest; format: functional
Escherichia coli [23] = assay: Antimicrobial activity against Escherichia coli 2297257 B-W isolated from patient with pyelonephritis by Etest; format: functional
Escherichia coli [24] = assay: Antimicrobial activity against Escherichia coli 1949821 B-M isolated from patient with pyelonephritis by Etest; format: functional
Escherichia coli [25] = assay: Antimicrobial activity against Escherichia coli 1949820 B-N isolated from patient with pyelonephritis by Etest; format: functional
Staphylococcus aureus [26] = assay: Antimicrobial activity against Staphylococcus aureus 1134684 isolated from patient with pyelonephritis by Etest; format: functional
Proteus mirabilis [27] = assay: Antimicrobial activity against Proteus mirabilis 1134841 isolated from patient with pyelonephritis by Etest; format: functional
Escherichia coli [28] = assay: Antimicrobial activity against Escherichia coli 1135121 isolated from patient with pyelonephritis by Etest; format: functional
[29] = Drug excretion in pyelonephritis patient urine at 250 mg/kg, iv administered every 24 hrs; format: ADME, organism-based; design: dose 250 mg/kg, route intravenous; details: human, read-out: Activity
[30] = Drug excretion in pyelonephritis patient urine at 500 mg/kg, iv administered every 8 hrs; format: ADME, organism-based; design: dose 500 mg/kg, route intravenous; details: human, read-out: Activity
Escherichia coli [31] = assay: Antimicrobial activity against Escherichia coli 1949826 B-L isolated from patient with pyelonephritis assessed as >3-log reduction in urinary bacterial titer after 24 hrs; format: functional, Urine; in short: as §1
Escherichia coli [32] = assay: Antimicrobial activity against Escherichia coli 2297257 B-W isolated from patient with pyelonephritis assessed as >3-log reduction in urinary bacterial titer after 24 hrs; format: functional, Urine
Enterococcus faecalis [33] = assay: Antimicrobial activity against Enterococcus faecalis 2297262-10 B-V isolated from patient with pyelonephritis assessed as >3-log reduction in urinary bacterial titer after 4 hrs; format: functional, Urine; in short: as §2
Pseudomonas aeruginosa [34] = assay: Antimicrobial activity against Pseudomonas aeruginosa 1821383 B-E isolated from patient with pyelonephritis assessed as >3-log reduction in urinary bacterial titer after 16 hrs; format: functional, Urine
Escherichia coli [35] = assay: Antimicrobial activity against Escherichia coli 1780064 A-X isolated from patient with pyelonephritis by Etest; format: functional
Staphylococcus aureus [36] = assay: Antimicrobial activity against Staphylococcus aureus 2215767-9 B-S isolated from patient with pyelonephritis by Etest; format: functional

Structure (SMILES) | urinary bactericidal titer (Proteus mirabilis [1]) [reciprocal titer] | urinary bactericidal titer (Pseudomonas aeruginosa [2]) [reciprocal titer] | urinary bactericidal titer (Enterococcus faecalis [3]) [reciprocal titer] | urinary bactericidal titer (Escherichia coli [4]) [titer] | urinary bactericidal titer (Pseudomonas aeruginosa [5]) [reciprocal titer] | Time (Enterococcus faecalis [6]) [h] | urinary bactericidal titer (Staphylococcus aureus [7]) [reciprocal titer] | urinary bactericidal titer (Proteus mirabilis [8]) [reciprocal titer] | urinary bactericidal titer (Escherichia coli [9]) [reciprocal titer] | urinary bactericidal titer (Staphylococcus aureus [10]) [reciprocal titer] | urinary bactericidal titer (Pseudomonas aeruginosa [11]) [reciprocal titer] | urinary bactericidal titer (Proteus mirabilis [12]) [reciprocal titer] | urinary bactericidal titer (Escherichia coli [13]) [titer] | urinary bactericidal titer (Escherichia coli [14]) [titer] | urinary bactericidal titer (Pseudomonas aeruginosa [15]) [reciprocal titer] | urinary bactericidal titer (Enterococcus faecalis [16]) [reciprocal titer] | urinary bactericidal titer (Staphylococcus aureus [17]) [reciprocal titer] | urinary bactericidal titer (Escherichia coli [21]) [reciprocal titer] | MIC [22] [µg/mL] | MIC (Escherichia coli [24]) [µg/mL] | further results
C[C@@H](O)[C@H]1C(=O)N2C(C(=O)O)=C(S[C@@H]3CN[C@H](CNS(N)(=O)=O)C3)[C@H](C)[C@H]12 [DORIPENEM] | 512 | 512 | 256 | 32800 | 4096 | 48 | 4 | 1540 | 8192 | 12 | 6140 | 6140 | 65500 | 24600 | 1024 | 128 | 8 | 49200 | > 32 | ≤ 0.015 | urinary bactericidal titer (Escherichia coli [18]): 2048 reciprocal titer; urinary bactericidal titer [19]: 128 reciprocal titer; urinary bactericidal titer (Escherichia coli [20]): 32800 reciprocal titer; MIC (Escherichia coli [23]): 0.015 µg/mL (≈ 0.0357 µM); MIC (Escherichia coli [25]): 0.03 µg/mL (≈ 0.0713 µM); MIC (Staphylococcus aureus [26]): 32 µg/mL (≈ 76.1 µM); MIC (Proteus mirabilis [27]): 0.03 µg/mL (≈ 0.0713 µM); MIC (Escherichia coli [28]): ≤ 0.015 µg/mL; dose excreted at 24 h [29]: 80%; dose excreted at 8 h [30]: 80%; urinary bactericidal titer (Escherichia coli [31]): 16400 reciprocal titer; urinary bactericidal titer (Escherichia coli [32]): 4096 reciprocal titer
C[C@H]1COc2c(N3CCN(C)CC3)c(F)cc3c(=O)c(C(=O)O)cn1c23.C[C@H]1COc2c(N3CCN(C)CC3)c(F)cc3c(=O)c(C(=O)O)cn1c23.O [LEVOFLOXACIN] | 0 | 4 | 8 | 3 | 6 | 16 | 4 | 0 | 2.5 | 4 | 1 | 0 | 3 | 8 | 16 | 32 | 8 | 8 | 8 | 0.125 | Time (Enterococcus faecalis [33]): 0 h; urinary bactericidal titer (Pseudomonas aeruginosa [34]): 128 reciprocal titer; MIC (Escherichia coli [35]): 0.047 µg/mL; MIC (Staphylococcus aureus [36]): > 32 µg/mL; MIC (Escherichia coli [25]): 8 µg/mL; MIC (Staphylococcus aureus [26]): 4 µg/mL; MIC (Proteus mirabilis [27]): > 8 µg/mL; MIC (Escherichia coli [28]): 4 µg/mL; dose excreted at 24 h [29]: 80%; dose excreted at 8 h [30]: 80%
